According to ChEMBL document CHEMBL5107950, “Structure-based design of haloperidol analogues as inhibitors of acetyltransferase Eis from Mycobacterium tuberculosis to overcome kanamycin resistance” (RSC Med Chem, 2021):
≈ marks a conversion by molar mass, not a printed value. Calls of active or inactive are those of the source. No cut-off for these calls is given here.

Legend:
[1] = target: T1, N-acetyltransferase Eis (Mycobacterium tuberculosis (strain ATCC 25618 / H37Rv), UniProt P9WFK7); test: Inhibition of Mycobacterium tuberculosis Eis assessed as Eis-mediated kanamycin acetylation preincubated for 10 mins followed by substrate addition and measured for 2 to 5 mins using acetyl-CoA as substrate in presence of kanamycin by UV-Vis spectroscopy analysis
T1 sequence (P9WFK7 whole entry): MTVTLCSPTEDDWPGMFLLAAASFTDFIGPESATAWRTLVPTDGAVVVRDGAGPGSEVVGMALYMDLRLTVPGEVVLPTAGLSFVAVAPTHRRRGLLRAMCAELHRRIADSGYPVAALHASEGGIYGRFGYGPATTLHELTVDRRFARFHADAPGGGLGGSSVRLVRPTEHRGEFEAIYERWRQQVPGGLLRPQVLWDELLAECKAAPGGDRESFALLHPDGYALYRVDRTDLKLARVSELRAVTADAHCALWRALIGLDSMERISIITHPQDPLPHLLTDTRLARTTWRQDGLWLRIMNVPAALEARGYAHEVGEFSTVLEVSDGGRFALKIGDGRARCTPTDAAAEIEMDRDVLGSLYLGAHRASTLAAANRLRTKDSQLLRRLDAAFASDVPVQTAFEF
In short: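 Recombinant Eis (1 µM) mixed with KAN (400 µM) in 50 mM Tris-HCl pH 8.0 and preincubated 10 min with 5-fold serially diluted inhibitor (10% DMSO in buffer). Reaction started with AcCoA and DTNB (2 mM each, as added). Absorbance read every 30 s for 20 min. Initial rates (first 2-5 min) fitted to Hill plot for IC50. At least triplicate.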

[2] = tested on: Mycolicibacterium smegmatis; test: Antibacterial activity against Mycobacterium smegmatis mc2 155 assessed as inhibition of bacterial growth incubated upto 3 weeks hrs by resazurin dye based double-dilution method; assay type: functional; settings: mc2 155, 504 h
In short: (§1)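 Double-dilution broth MIC. Media: M. smegmatis, Mueller-Hinton; M. abscessus, 7H9 + 0.05% Tween80 + 0.4% glycerol; mc²6230, 7H9 + 0.05% tyloxapol, 0.5% glycerol, 10% OADC, 0.2% casamino acids, 24 µg/mL pantothenate; other mycobacteria, 7H9 + 0.05% Tween80, 0.4% glycerol, 10% ADC. Inoculum from agar set to 0.5 McFarland, then diluted 1:100.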

[3] = tested on: Mycobacteroides abscessus; test: Antibacterial activity against Mycobacterium abscessus ATCC 19977 assessed as inhibition of bacterial growth incubated upto 3 weeks hrs by resazurin dye based double-dilution method; assay type: functional; settings: ATCC 19977, 504 h; in short: as §1
[4] = tested on: Mycobacterium intracellulare; test: Antibacterial activity against Mycobacterium intracellulare ATCC 13950 assessed as inhibition of bacterial growth incubated upto 3 weeks hrs by resazurin dye based double-dilution method; assay type: functional; settings: ATCC 13950, 504 h; in short: as §1
[5] = tested on: Mycobacterium avium; test: Antibacterial activity against Mycobacterium avium ATCC 25921 assessed as inhibition of bacterial growth incubated upto 3 weeks hrs by resazurin dye based double-dilution method; assay type: functional; settings: ATCC 25921, 504 h; in short: as §1
[6] = tested on: Mycobacterium tuberculosis; test: Antibacterial activity against Mycobacterium tuberculosis H37Ra ATCC NRS22 assessed as inhibition of bacterial growth incubated upto 3 weeks hrs by resazurin dye based double-dilution method; assay type: functional; settings: H37Ra ATCC NRS22, 504 h; in short: as §1
[7] = tested on: Mycolicibacterium smegmatis; test: Synergistic antibacterial activity against Mycobacterium smegmatis mc2 155 assessed as fold reduction in MIC value at 8 ug/ml in presence of spectinomycin by checkerboard assay; assay type: functional; settings: dose 8 µg/ml
[8] = tested on: Mycolicibacterium smegmatis; test: Synergistic antibacterial activity against Mycobacterium smegmatis mc2 155 assessed as fold reduction in MIC value at 8 ug/ml in presence of clarithromycin by checkerboard assay; assay type: functional; settings: dose 8 µg/ml
[9] = tested on: Mycolicibacterium smegmatis; test: Synergistic antibacterial activity against Mycobacterium smegmatis mc2 155 assessed as fold reduction in MIC value at 8 ug/ml in presence of clofazimine by checkerboard assay; assay type: functional, organism-based; settings: dose 8.0 µg/ml
[10] = tested on: Mycobacteroides abscessus; test: Synergistic antibacterial activity against Mycobacterium abscessus ATCC 19977 assessed as reduction in bacterial growth presence of spectinomycin by checkerboard assay; assay type: functional, organism-based
In short: (§2)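 Checkerboard in 96-well plates. Antibiotic two-fold serially diluted along columns, haloperidol derivative two-fold along rows. Bacteria prepared as for the MIC determination. MICs alone and in combination used to calculate FICI. At least duplicate independent trials.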

[11] = tested on: Mycobacteroides abscessus; test: Synergistic antibacterial activity against Mycobacterium abscessus ATCC 19977 in presence of clarithromycin by checkerboard assay; assay type: functional, organism-based; in short: as §2
[12] = tested on: Mycobacteroides abscessus; test: Synergistic antibacterial activity against Mycobacterium abscessus ATCC 19977 in presence of clofazimine by checkerboard assay; assay type: functional, organism-based; in short: as §2
[13] = tested on: Mycobacterium intracellulare; test: Antibacterial activity against Mycobacterium intracellulare ATCC 13950 in presence of spectinomycin by checkerboard assay; assay type: functional, organism-based; in short: as §2
[14] = tested on: Mycobacterium intracellulare; test: Antibacterial activity against Mycobacterium intracellulare ATCC 13950 in presence of clarithromycin by checkerboard assay; assay type: functional, organism-based; in short: as §2
[15] = tested on: Mycobacterium intracellulare; test: Antibacterial activity against Mycobacterium intracellulare ATCC 13950 in presence of clofazimine by checkerboard assay; assay type: functional, organism-based; in short: as §2
[16] = tested on: Mycobacterium avium; test: Antibacterial activity against Mycobacterium avium ATCC 25921 in presence of spectinomycin by checkerboard assay; assay type: functional, organism-based; in short: as §2
[17] = tested on: Mycobacterium avium; test: Antibacterial activity against Mycobacterium avium ATCC 25921 in presence of clarithromycin by checkerboard assay; assay type: functional, organism-based; in short: as §2
[18] = tested on: Mycobacterium avium; test: Antibacterial activity against Mycobacterium avium ATCC 25921 in presence of clofazimine by checkerboard assay; assay type: functional, organism-based; in short: as §2
[19] = tested on: Mycobacterium tuberculosis; test: Synergistic antibacterial activity against Mycobacterium tuberculosis H37Ra ATCC NRS22 in presence of spectinomycin by checkerboard assay; assay type: functional, organism-based; in short: as §2
[20] = tested on: HEK293; test: Cytotoxicity against human HEK293 cells assessed as reduction in cell viability at 200 uM incubated for 24 hrs by resazurin assay; assay type: toxicity, cell-based; settings: hek293, 24 h
In short: (§3)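 Resazurin viability assay in DMEM + 10% FBS, 1% penicillin/streptomycin, 37 °C, 5% CO₂. Seeding: HEK-293 and J774A.1 at 1×10^4 cells/mL, A549 at 5×10^3 cells/mL. After 24 h, compounds added (0.78-200 μM, 0.5% DMSO final). Resazurin added 24 h later, read after 6 h. 1% Triton X as positive control. Quadruplicate.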

[21] = tested on: A549; test: Cytotoxicity against human A549 cells assessed as reduction in cell viability at 200 uM incubated for 24 hrs by resazurin assay; assay type: toxicity, cell-based; settings: a549, 24 h; in short: as §3
[22] = tested on: J774.A1; test: Cytotoxicity against mouse J774.A1 cells assessed as reduction in cell viability at 50 uM incubated for 24 hrs by resazurin assay; assay type: toxicity, cell-based; settings: j774.a1, 24 h; in short: as §3
[23] = tested on: Mycobacterium tuberculosis; test: Potentiation of kanamycin-induced antibacterial activity against Mycobacterium tuberculosis H37Rv assessed as kanamycin MIC incubated for 1 day followed by kanamycin addition for 6 days and by Alamar blue assay; assay type: functional; settings: 168 h, time 7 day
In short: (§4)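 Mtb in 7H9 + 10% ADC, 0.05% Tween 80, 0.4% glycerol at 37 °C. Inoculum adjusted to OD600 0.2, diluted 1:25. Cells preincubated 24 h at 37 °C with compound (100 µL of 200 µM solution). KAN then added: H37Rv at 2.5 and 1.25 µg/mL; K204 at 10, 5, 2.5, 1.25 µg/mL. Incubated 6 days, AlamarBlue added, colour read at 24 and 48 h. MIC = lowest KAN with no colour change. At least twice in duplicate.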

[24] = tested on: Mycobacterium tuberculosis; test: Potentiation of kanamycin-induced antibacterial activity against Mycobacterium tuberculosis K204 assessed as kanamycin MIC incubated for 1 day followed by kanamycin addition for 6 days and by Alamar blue assay; assay type: functional; settings: K204, 168 h, time 7 day; in short: as §4
[25] = tested on: J774.A1; test: Cytotoxicity against mouse J774.A1 cells assessed as reduction in cell viability at 100 uM incubated for 24 hrs by resazurin assay; assay type: toxicity, cell-based; settings: j774.a1, 24 h; in short: as §3
[26] = tested on: A549; test: Cytotoxicity against human A549 cells assessed as reduction in cell viability at 100 uM incubated for 24 hrs by resazurin assay; assay type: toxicity, cell-based; settings: a549, 24 h; in short: as §3

O=C(CCCN1CCC(O)(c2ccc(Cl)cc2)CC1)c1ccc(Cl)cc1 [CHLOROHALOPERIDOL]
IC50 [1]: 5.1 µM | MIC [2]: > 62.5 µM | MIC [3]: > 62.5 µM | MIC [4]: > 62.5 µM | MIC [5]: 62.5 µM (≈ 24.5 µg/mL) | MIC [6]: 15.6 µM (≈ 6.12 µg/mL) | fold change (FC) [7]: 16 | fold change (FC) [8]: 4 | Activity [9]: Active | Activity [10]: Active | Activity [11]: Active | Activity [12]: Active | Activity [13]: Active | Activity [14]: Active | Activity [15]: Active | Activity [16]: Active | Activity [17]: Active | Activity [18]: Active | Activity [19]: Active | Activity [20]: Non-Toxic | Activity [21]: Non-Toxic | Activity [22]: Toxic

COc1ccc(C(=O)CCCN2CCC(O)(c3ccc(Cl)cc3)CC2)cc1
IC50 [1]: 40 µM | MIC [23]: ≤ 1.25 mg/L | MIC [24]: > 10 mg/L | MIC [2]: > 62.5 µM | MIC [3]: > 62.5 µM | MIC [4]: > 62.5 µM | MIC [5]: > 62.5 µM | MIC [6]: 62.5 µM (≈ 24.2 µg/mL) | Activity [25]: Toxic | Activity [26]: 78%
